Experimental data reported in ChEMBL document CHEMBL3414514, “Synthesis and pharmacological evaluation of novel bisindole derivatives bearing oximes moiety: identification of novel proapoptotic agents” (Eur J Med Chem, 2015).

How the values were obtained:
[1] = system: MGC-803; experiment: Cytotoxicity against human MGC803 cells after 2 days by MTT assay; type: functional, cell-based; conditions: MGC-803, 48 h
How it was run: (§1)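 Cells grown in medium with 10% heat-inactivated FBS at 37 C under 5% CO2. Compounds dissolved in medium with 1% DMSO; controls received 1% DMSO. After 2 days, MTT (10 mg/mL) added for 4 h, formazan dissolved in DMSO and absorbance read at 570/630 nm. Survival taken relative to negative control; IC50 by Bliss method (n = 5), at least three independent experiments.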

[2] = Cytotoxicity against human T24 cells after 2 days by MTT assay; type: functional, cell-based; conditions: T-24, 48 h; how it was run: as §1
[3] = system: HUVEC; experiment: Cytotoxicity against human HUVEC cells after 2 days by MTT assay; type: cell-based; conditions: 48 h; how it was run: as §1
[4] = system: NCI-H460; experiment: Cytotoxicity against human NCI-H460 cells after 2 days by MTT assay; type: functional, cell-based; conditions: NCI-H460, 48 h; how it was run: as §1
[5] = system: HepG2; experiment: Cytotoxicity against human HepG2 cells after 2 days by MTT assay; type: functional, cell-based; conditions: HepG2, 48 h; how it was run: as §1
[6] = system: A549; experiment: Cytotoxicity against human A549 cells after 2 days by MTT assay; type: functional, cell-based; conditions: A549, 48 h; how it was run: as §1
[7] = Cytotoxicity against human SPCA2 cells after 2 days by MTT assay; type: functional, cell-based; conditions: SPCA2, 48 h; how it was run: as §1
[8] = Cytotoxicity against human SKOV3 cells after 2 days by MTT assay; type: functional, cell-based; conditions: SK-OV-3, 48 h; how it was run: as §1

| Structure (SMILES) | IC50 [1] | IC50 [2] | IC50 [3] | IC50 [4] | IC50 [5] | IC50 [6] | IC50 [7] | IC50 [8] |
| --- | --- | --- | --- | --- | --- | --- | --- | --- |
| O=[N+]([O-])c1ccc2c(c1)/C(=N\O)C(c1c[nH]c3ccc([N+](=O)[O-])cc13)=N2 | 10.8 µM | 13.2 µM | > 100 µM | 11.5 µM | 8.25 µM | 10.4 µM | 11.2 µM | 10.7 µM |
| Fc1ccc(CO/N=C2/C(c3c[nH]c4ccccc34)=Nc3ccccc32)cc1 | 33 µM | 23.1 µM | > 100 µM | 20.7 µM | 35.5 µM | 27 µM | 25.9 µM | 29 µM |
| Cc1ccc(CO/N=C2/C(c3c[nH]c4ccccc34)=Nc3ccccc32)cc1 | 22.8 µM | 23.5 µM | > 100 µM | 29.8 µM | 19.1 µM | 22.4 µM | 25.4 µM | 32.4 µM |
| COC(=O)c1ccc2c(c1)N=C(c1c[nH]c3cc(C(=O)OC)ccc13)/C2=N/O | 29.8 µM | 14.3 µM | > 100 µM | 20.8 µM | 20.8 µM | 25.9 µM | 27.2 µM | 26.8 µM |
| N#Cc1ccc2c(c1)/C(=N\O)C(c1c[nH]c3ccc(C#N)cc13)=N2 | 18.4 µM | 28.4 µM | > 100 µM | 14.3 µM | 30.1 µM | 14.9 µM | 19.2 µM | 25.9 µM |
| O/N=C1/C(c2c[nH]c3ccc(F)cc23)=Nc2ccc(F)cc21 | 12.3 µM | 10.1 µM | > 100 µM | 12.8 µM | 9.31 µM | 11.9 µM | 13.7 µM | 9.89 µM |
| CC(=O)Nc1ccc2c(c1)/C(=N\O)C(c1c[nH]c3ccc(NC(C)=O)cc13)=N2 | 17.9 µM | 16.8 µM | > 100 µM | 30.2 µM | 28.2 µM | 21.9 µM | 27.8 µM | 21.2 µM |
| Clc1cccc(CO/N=C2/C(c3c[nH]c4ccc(Br)cc34)=Nc3ccc(Br)cc32)c1 | 7.6 µM | 9.34 µM | > 100 µM | 14.6 µM | 13.3 µM | 12.9 µM | 13.5 µM | 14.1 µM |
| O=c1[nH]cc(F)c(=O)[nH]1 [FLUOROURACIL] |  | 40.6 µM |  | 46.1 µM | 32 µM | 38.2 µM | 44.1 µM | 27.3 µM |
| c1ccc2c(c1)N=C(c1c[nH]c3ccccc13)/C2=N/OCC1CC1 | 29.9 µM | 35.4 µM | > 100 µM | 40.9 µM | 32.1 µM | 36.7 µM | 33.8 µM | 32.3 µM |
| N#Cc1cccc2c1/C(=N\O)C(c1c[nH]c3cccc(C#N)c13)=N2 | 35.4 µM | 19.4 µM | > 100 µM | 18.8 µM | 40.5 µM | 33.6 µM | 30.9 µM | 30.6 µM |
| FC(F)(F)c1ccc(CO/N=C2/C(c3c[nH]c4ccc(Br)cc34)=Nc3ccc(Br)cc32)cc1 | 11.1 µM | 9.88 µM | > 100 µM | 11.2 µM | 11.1 µM | 8.45 µM | 12.4 µM | 10.2 µM |
| C=CCO/N=C1/C(c2c[nH]c3ccccc23)=Nc2ccccc21 | 24.3 µM | 32.1 µM | > 100 µM | 24.5 µM | 31.3 µM | 30.9 µM | 26.9 µM | 26.7 µM |
| Fc1ccc2c(c1)N=C(c1c[nH]c3cc(F)ccc13)/C2=N/OCc1ccccc1 | 21.9 µM | 13.3 µM | > 100 µM | 19.4 µM | 24.1 µM | 15.7 µM | 20.2 µM | 15.6 µM |
| N#Cc1ccc2c(c1)/C(=N\OCc1ccccc1)C(c1c[nH]c3ccc(C#N)cc13)=N2 | 15.5 µM | 18.6 µM | > 100 µM | 14.5 µM | 25.1 µM | 14.2 µM | 19.3 µM | 16.6 µM |
| Fc1ccc(CO/N=C2/C(c3c[nH]c4ccccc34)=Nc3ccccc32)c(Cl)c1 | 18.5 µM | 20 µM | > 100 µM | 21.9 µM | 25.4 µM | 21.4 µM | 19.5 µM | 37.6 µM |
| Cc1ccc(CO/N=C2/C(c3c[nH]c4ccc(Br)cc34)=Nc3ccc(Br)cc32)cc1 | 31.2 µM | 21.4 µM | > 100 µM | 10.6 µM | 20.4 µM | 13.3 µM | 15.1 µM | 7.22 µM |
| O/N=C1/C(c2c[nH]c3ccccc23)=Nc2ccccc21 | 20.6 µM | 27.4 µM | > 100 µM | 22.5 µM | 20.4 µM | 21.8 µM | 20.4 µM | 15.9 µM |
| Cc1ccc2c(c1)/C(=N\O)C(c1c[nH]c3ccc(C)cc13)=N2 | 9.47 µM | 8.78 µM | > 100 µM | 18.3 µM | 10.7 µM | 11.2 µM | 19.6 µM | 11.1 µM |
| Fc1ccc2c(c1)/C(=N\OCc1ccccc1)C(c1c[nH]c3ccc(F)cc13)=N2 | 21.3 µM | 12.5 µM | > 100 µM | 12 µM | 17.3 µM | 10.5 µM | 13.3 µM | 12.3 µM |
| CCCCO/N=C1/C(c2c[nH]c3ccccc23)=Nc2ccccc21 | 23.3 µM | 35.2 µM | > 100 µM | 42.2 µM | 33.6 µM | 37 µM | 29.2 µM | 46 µM |
| O/N=C1/C(c2c[nH]c3ccc(Br)cc23)=Nc2ccc(Br)cc21 | 13.2 µM | 12.5 µM | > 100 µM | 18.9 µM | 14.3 µM | 16.2 µM | 11.6 µM | 19.2 µM |
| Cc1cccc2c1/C(=N\O)C(c1c[nH]c3cccc(C)c13)=N2 | 25 µM | 15 µM | > 100 µM | 24.2 µM | 21.3 µM | 44.9 µM | 42.2 µM | 27 µM |
| Cc1cccc2c1N=C(c1c[nH]c3c(C)cccc13)/C2=N/O | 16.9 µM | 23.5 µM | > 100 µM | 31.4 µM | 15.6 µM | 17.5 µM | 24.3 µM | 48 µM |
| Cc1cccc2c1N=C(c1c[nH]c3c(C)cccc13)/C2=N/OCc1cccc(F)c1 | 31.9 µM | 21.2 µM | > 100 µM | 16.8 µM | 34.1 µM | 23.3 µM | 20.4 µM | 17.3 µM |
